Values joined by “and” are separate entries in the source; they are usually repeats but may differ in a detail not shown here. Equal values may be shown once.
Test system: HEK-293T
Test: Multiplex assay against HEK293T
Format: toxicity, cell-based
Details: human, number of replicates 2
How it was run: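 Cells stained live at seeding with Hoechst33342, BioTracker Green Microtubule Cytoskeleton Dye, MitoTracker Red and Annexin V Alexa Fluor 680 were imaged on a CQ1 microscope at 37°C and 5% CO2 after compound addition. Their classification by CellPathfinder machine-learning gating ran from Hoechst high-intensity objects versus normal cells, to healthy, pyknosed or fragmented nuclei among normal cells, to mitotic or apoptotic among pyknosed cells. Tubulin, mitochondrial-mass and membrane-permeability phenotypes are per cents of healthy-nucleus cells.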

[1] = 12 h, 1 µM, compound concentration 1 uM
[2] = 12 h, 10 µM, compound concentration 10 uM
[3] = 24 h, 1 µM, compound concentration 1 uM
[4] = 24 h, 10 µM, compound concentration 10 uM
[5] = 48 h, 1 µM, compound concentration 1 uM
[6] = 48 h, 10 µM, compound concentration 10 uM

## CS(=O)(=O)c1ccc(C(=O)Nc2cccc(COc3ccc(Br)cc3CN3CC[C@H](O)C3)c2)cc1.O=CO
[1]
  Population Apoptotic (%): 50% and 69%
  Population Fragmented Nuclei (%): 2% and 3%
  Population Healthy Nuclei (%): 72% and 70%
  Population Normal (%): 87% and 88%
  Total Cell Count: 490 and 407
[2]
  Population Apoptotic (%): 46%
  Population Fragmented Nuclei (%): 3% and 2%
  Population Healthy Nuclei (%): 85%
  Population Normal (%): 93% and 94%
  Total Cell Count: 467 and 532
[3]
  Population Fragmented Nuclei (%): 6% and 5%
  Population Healthy Nuclei (%): 79% and 76%
  Population Normal (%): 89% and 90%
  Total Cell Count: 663 and 599
[4]
  Population Apoptotic (%): 57% and 66%
  Population Fragmented Nuclei (%): 3% and 4%
  Population Healthy Nuclei (%): 80% and 85%
  Population Normal (%): 95% and 91%
  Total Cell Count: 543 and 659
[5]
  Population Apoptotic (%): 46%
  Population Fragmented Nuclei (%): 13% and 10%
  Population Healthy Nuclei (%): 80% and 84%
  Population Normal (%): 90%
  Total Cell Count: 1404 and 1241
[6]
  Population Apoptotic (%): 32%
  Population Fragmented Nuclei (%): 5% and 6%
  Population Healthy Nuclei (%): 86%
  Population Normal (%): 93% and 92%
  Total Cell Count: 812 and 937

## CS(=O)(=O)c1ccc(NC(=O)c2cccc(COc3ccc(Br)cc3CNCCO)c2)c(Cl)c1.O=CO
[1]
  Population Healthy Nuclei (%): 83%
  Population Mitotic Cells (%): 47% and 41%
  Population Pyknosed Nuclei (%): 14%
  Total Cell Count: 651 and 549
[2]
  Population Healthy Nuclei (%): 84% and 82%
  Population Mitotic Cells (%): 37% and 33%
  Total Cell Count: 462
[3]
  Population Healthy Nuclei (%): 85% and 84%
  Population Mitotic Cells (%): 46%
  Population Pyknosed Nuclei (%): 8% and 10%
  Total Cell Count: 981 and 842
[4]
  Population Healthy Nuclei (%): 82% and 80%
  Population Mitotic Cells (%): 33% and 32%
  Population Pyknosed Nuclei (%): 16%
  Total Cell Count: 436 and 479
[5]
  Population Healthy Nuclei (%): 84% and 85%
  Population Mitotic Cells (%): 74% and 85%
  Population Pyknosed Nuclei (%): 4% and 3%
  Total Cell Count: 1426 and 1953
[6]
  Population Healthy Nuclei (%): 84% and 85%
  Population Mitotic Cells (%): 21%
  Population Pyknosed Nuclei (%): 10% and 9%
  Total Cell Count: 560 and 607

## Cc1onc(-c2ccccc2Cl)c1C(=O)N(C)c1ccc(Cl)cc1
[1]
  Population Apoptotic (%): 39% and 47%
  Population Fragmented Nuclei (%): 2% and 5%
  Population Healthy Nuclei (%): 80% and 83%
  Population Hoechst High Intensity Objects (%): 6%
  Population Membrane Permeable-Phenotype (%): 2% and 1%
  Population Mitochondria Different-Phenotype (%): 18% and 15%
  Population Mitotic Cells (%): 60% and 52%
  Population Normal (%): 93%
  Population Pyknosed Nuclei (%): 16% and 11%
  Population Tubulin-Different-Phenotype (%): 47% and 44%
  Total Cell Count: 587 and 613
[2]
  Population Apoptotic (%): 50%
  Population Fragmented Nuclei (%): 3%
  Population Healthy Nuclei (%): 81% and 84%
  Population Hoechst High Intensity Objects (%): 5% and 7%
  Population Membrane Permeable-Phenotype (%): 4% and 1%
  Population Mitochondria Different-Phenotype (%): 26% and 20%
  Population Mitotic Cells (%): 50% and 49%
  Population Normal (%): 94% and 92%
  Population Pyknosed Nuclei (%): 15% and 11%
  Population Tubulin-Different-Phenotype (%): 77% and 55%
  Total Cell Count: 575 and 625
[3]
  Population Apoptotic (%): 44% and 42%
  Population Fragmented Nuclei (%): 7%
  Population Healthy Nuclei (%): 83% and 86%
  Population Hoechst High Intensity Objects (%): 6% and 8%
  Population Membrane Permeable-Phenotype (%): 2%
  Population Mitochondria Different-Phenotype (%): 4% and 5%
  Population Mitotic Cells (%): 55% and 57%
  Population Normal (%): 93% and 91%
  Population Pyknosed Nuclei (%): 9% and 6%
  Population Tubulin-Different-Phenotype (%): 22%
  Total Cell Count: 896 and 976
[4]
  Population Apoptotic (%): 36% and 23%
  Population Fragmented Nuclei (%): 5% and 6%
  Population Healthy Nuclei (%): 84% and 85%
  Population Hoechst High Intensity Objects (%): 5% and 8%
  Population Membrane Permeable-Phenotype (%): 4%
  Population Mitochondria Different-Phenotype (%): 14% and 5%
  Population Mitotic Cells (%): 63% and 76%
  Population Normal (%): 94% and 91%
  Population Pyknosed Nuclei (%): 9% and 7%
  Population Tubulin-Different-Phenotype (%): 51% and 30%
  Total Cell Count: 757 and 965
[5]
  Population Apoptotic (%): 12% and 17%
  Population Fragmented Nuclei (%): 11% and 9%
  Population Healthy Nuclei (%): 84% and 87%
  Population Hoechst High Intensity Objects (%): 8%
  Population Membrane Permeable-Phenotype (%): 4%
  Population Mitochondria Different-Phenotype (%): 1% and 0%
  Population Mitotic Cells (%): 87% and 82%
  Population Normal (%): 91%
  Population Pyknosed Nuclei (%): 3% and 2%
  Population Tubulin-Different-Phenotype (%): 8% and 11%
  Total Cell Count: 2361 and 2103
[6]
  Population Apoptotic (%): 25% and 17%
  Population Fragmented Nuclei (%): 11% and 14%
  Population Healthy Nuclei (%): 84% and 82%
  Population Hoechst High Intensity Objects (%): 8%
  Population Membrane Permeable-Phenotype (%): 6%
  Population Mitochondria Different-Phenotype (%): 2% and 0%
  Population Mitotic Cells (%): 75% and 82%
  Population Normal (%): 91%
  Population Pyknosed Nuclei (%): 4% and 2%
  Population Tubulin-Different-Phenotype (%): 33% and 16%
  Total Cell Count: 1552 and 2354

## C[C@@H]1CC[C@@]2(OC1)O[C@H]1[C@@H](O)[C@H]3[C@@H]4CC[C@H]5C[C@@H](O[C@@H]6O[C@H](CO)[C@H](O[C@@H]7O[C@H](CO)C(O)[C@H](O[C@@H]8OC[C@@H](O)[C@H](O)[C@H]8O)[C@H]7O[C@@H]7O[C@H](CO)[C@H](O)[C@H](O[C@@H]8O[C@H](CO)[C@@H](O)[C@H](O)[C@H]8O)[C@H]7O)[C@H](O)[C@H]6O)[C@H](O)C[C@]5(C)[C@H]4CC[C@]3(C)[C@H]1[C@@H]2C (some centres not stated) [DIGITONIN]
[2]
  Population Apoptotic (%): 61% and 33% and 40% and 57%
  Population Fragmented Nuclei (%): 7% and 2% and 3% and 6%
  Population Healthy Nuclei (%): 79% and 88% and 83% and 81%
  Population Hoechst High Intensity Objects (%): 10% and 5% and 4% and 8%
  Population Membrane Permeable-Phenotype (%): 1% and 3%
  Population Mitochondria Different-Phenotype (%): 14% and 13% and 16% and 17%
  Population Mitotic Cells (%): 38% and 66% and 59% and 42%
  Population Normal (%): 89% and 94% and 95% and 91%
  Population Pyknosed Nuclei (%): 13% and 8% and 12% and 11%
  Population Tubulin-Different-Phenotype (%): 50% and 43% and 44% and 49%
  Total Cell Count: 558 and 637 and 534 and 641
[4]
  Population Apoptotic (%): 44% [middle of 4 runs]
  Population Fragmented Nuclei (%): 5% and 8% and 2% and 10%
  Population Healthy Nuclei (%): 86% and 81% and 90%
  Population Hoechst High Intensity Objects (%): 7% and 9% and 6% and 8%
  Population Membrane Permeable-Phenotype (%): 3% and 2%
  Population Mitochondria Different-Phenotype (%): 4% and 2% and 7% and 3%
  Population Mitotic Cells (%): 67% and 34% and 68% and 55%
  Population Normal (%): 92% and 90% and 93% and 91%
  Population Pyknosed Nuclei (%): 8% and 9% and 6%
  Population Tubulin-Different-Phenotype (%): 26% and 22% and 28% and 17%
  Total Cell Count: 1037 and 963 and 742 and 1134
[6]
  Population Apoptotic (%): 13% and 14% and 23% and 21%
  Population Fragmented Nuclei (%): 13% and 15% and 10% and 17%
  Population Healthy Nuclei (%): 83% and 79% and 85% and 80%
  Population Hoechst High Intensity Objects (%): 10% and 9% and 11%
  Population Membrane Permeable-Phenotype (%): 5% and 3% and 2%
  Population Mitochondria Different-Phenotype (%): 0%
  Population Mitotic Cells (%): 86% and 85% and 76% and 78%
  Population Normal (%): 89% and 90% and 88%
  Population Pyknosed Nuclei (%): 3% and 4% and 2%
  Population Tubulin-Different-Phenotype (%): 13% and 5% and 14% and 6%
  Total Cell Count: 2746 and 2725 and 1654 and 2990

## C[C@@H](Oc1cc(-n2cnc3ccc(OC4CCN(C)CC4)cc32)sc1C(N)=O)c1ccccc1Cl [GSK-579289A]
[1]
  Population Apoptotic (%): 49% and 50%
  Population Fragmented Nuclei (%): 4% and 2%
  Population Healthy Nuclei (%): 79% and 81%
  Population Hoechst High Intensity Objects (%): 7% and 8%
  Population Membrane Permeable-Phenotype (%): 8% and 3%
  Population Mitochondria Different-Phenotype (%): 27% and 24%
  Population Mitotic Cells (%): 50%
  Population Normal (%): 93% and 91%
  Population Pyknosed Nuclei (%): 16%
  Population Tubulin-Different-Phenotype (%): 88% and 90%
  Total Cell Count: 686 and 707
[2]
  Population Apoptotic (%): 72% and 75%
  Population Fragmented Nuclei (%): 2% and 1%
  Population Healthy Nuclei (%): 79% and 84%
  Population Hoechst High Intensity Objects (%): 19% and 10%
  Population Membrane Permeable-Phenotype (%): 7% and 3%
  Population Mitochondria Different-Phenotype (%): 69% and 73%
  Population Mitotic Cells (%): 27% and 25%
  Population Normal (%): 80% and 89%
  Population Pyknosed Nuclei (%): 17% and 13%
  Population Tubulin-Different-Phenotype (%): 82% and 85%
  Total Cell Count: 381 and 356
[3]
  Population Apoptotic (%): 41% and 65%
  Population Fragmented Nuclei (%): 1% and 3%
  Population Healthy Nuclei (%): 75%
  Population Hoechst High Intensity Objects (%): 8% and 7%
  Population Membrane Permeable-Phenotype (%): 2% and 0%
  Population Mitochondria Different-Phenotype (%): 55% and 62%
  Population Mitotic Cells (%): 58% and 34%
  Population Normal (%): 91% and 92%
  Population Pyknosed Nuclei (%): 22% and 21%
  Population Tubulin-Different-Phenotype (%): 93% and 95%
  Total Cell Count: 585 and 584
[4]
  Population Apoptotic (%): 78% and 69%
  Population Fragmented Nuclei (%): 7% and 6%
  Population Healthy Nuclei (%): 75% and 79%
  Population Hoechst High Intensity Objects (%): 23% and 16%
  Population Membrane Permeable-Phenotype (%): 1%
  Population Mitochondria Different-Phenotype (%): 88% and 75%
  Population Mitotic Cells (%): 21% and 30%
  Population Normal (%): 76% and 84%
  Population Pyknosed Nuclei (%): 16% and 14%
  Population Tubulin-Different-Phenotype (%): 66% and 80%
  Total Cell Count: 362 and 350
[5]
  Population Apoptotic (%): 68% and 63%
  Population Fragmented Nuclei (%): 3% and 4%
  Population Healthy Nuclei (%): 85% and 83%
  Population Hoechst High Intensity Objects (%): 6% and 13%
  Population Membrane Permeable-Phenotype (%): 1% and 0%
  Population Mitochondria Different-Phenotype (%): 67%
  Population Mitotic Cells (%): 31% and 36%
  Population Normal (%): 93% and 86%
  Population Pyknosed Nuclei (%): 10% and 11%
  Population Tubulin-Different-Phenotype (%): 89% and 90%
  Total Cell Count: 471 and 559
[6]
  Population Apoptotic (%): 67% and 73%
  Population Fragmented Nuclei (%): 12% and 11%
  Population Healthy Nuclei (%): 61% and 68%
  Population Hoechst High Intensity Objects (%): 20% and 22%
  Population Membrane Permeable-Phenotype (%): 4% and 3%
  Population Mitochondria Different-Phenotype (%): 78% and 68%
  Population Mitotic Cells (%): 32% and 26%
  Population Normal (%): 79% and 77%
  Population Pyknosed Nuclei (%): 26% and 19%
  Population Tubulin-Different-Phenotype (%): 55% and 65%
  Total Cell Count: 453 and 440
